Laboratory results taken from publication PMC11397428 (Science Advances, 2024).
Converted amounts (≈) assume the structure as drawn. Where a SMILES comes first, the peptide text is derived from it. The star is where a group is joined. Phenylacetyl(4-Ph) = O=C(Cc1ccc(-c2ccccc2)cc1)*

Columns and labels:
[1] = tested on: bone marrow–derived macrophages (BMDMs); experiment: M2 macrophage polarization of BMDMs, CD206/CD86 flow cytometry; format: cell-based, mouse; conditions: M1 positive control LPS 10 ng ml^−1 and IFN-γ 20 ng ml^−1
[2] = Pulmonary biodistribution of FITC-labeled peptide, CLSM; format: in vivo, mouse; conditions: 128 μM, 50 μl intratracheal, 1 h
In short: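 Acute lung injury induced in BALB/c mice by intratracheal LPS (10 mg kg^−1). FITC-labelled peptide (128 μM, 50 μl) then given intratracheally, n = 3. Lungs taken 1 hour after dosing. Sections stained for CD68 (macrophages) with DAPI counterstain and imaged by confocal microscopy.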

BMDMs = experiment: Endocytosis mode of FITC-BLKR with endocytosis inhibitors; format: cell-based, mouse; conditions: FITC-BLKR 16 μM, 15 min; EIPA 50 μM, CPZ 40 μM, Filipin III 5 μg ml^−1; n = 3
red blood cells (RBCs) = experiment: Hemolysis assay; format: cell-based, New Zealand rabbit; conditions: 3 hours, 37°C, PBS; for hemolytic activity: 256 μM, n = 9
In short: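 Freshly drawn rabbit blood diluted tenfold in PBS. RBCs pelleted and washed eight times with PBS. Peptide stocks made in PBS at 512 μM and diluted twofold six times. RBCs incubated with peptide for 3 hours at 37°C; 1% Triton X-100 as positive control, PBS as negative control. Samples spun at 10,000 rpm for 10 min; hemolysis calculated from supernatant absorbance at 570 nm.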

[3] = tested on: human bronchial epithelial cells (BEAS-2B); experiment: Cytocompatibility, MTT assay; format: cell-based; conditions: 24-hour coincubation
In short: (§1)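 Cell lines grown with 10% FBS and 1% penicillin-streptomycin. Seeded at 1 × 10^4 cells per well and allowed 24 hours to attach. Medium then replaced with fresh medium containing test peptide at a range of concentrations. Viability read by MTT after 24 hours of co-incubation.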

MRE-induced ALI = experiment: Comparison with ceftazidime in MRE-infected mice; format: in vivo, mouse; conditions: ceftazidime/avibactam 32/8 mg kg^−1 subcutaneous every 12 hours; n = 12
[4] = tested on: human embryonic kidney (HEK) 293T; experiment: Cytocompatibility, MTT assay; format: cell-based; conditions: 24 h, n = 9
In short: as §1

[5] = tested on: HS-5 (human marrow stromal cells); experiment: Cytocompatibility, MTT assay; format: cell-based; conditions: 24 h, n = 9
In short: as §1

RAW264.7 = experiment: Cytocompatibility, MTT assay; format: cell-based, murine; conditions: 24 h, n = 9
In short: as §1

DC2.4 = experiment: Cytocompatibility, MTT assay; format: cell-based, murine; conditions: 24 h, n = 9
In short: as §1

[6] = tested on: multidrug-resistant Escherichia coli (MRE); experiment: MIC against MRE; format: cell-based; conditions: n = 3 biologically replicates
[7] = Pharmacokinetic study of SPRAY-BLKR-NPs in ALI mice; format: in vivo, mouse
healthy mice = experiment: Immunomodulation and toxicity in healthy mice; format: in vivo, mouse

Compound: lipopolysaccharide [LPS]
- CD86+ macrophage in the total population [1]: more than 80%

Compound: CC(C)C[C@H](N)C(=O)N[C@@H](CCCCN)C(=O)N[C@@H](CCCNC(=N)N)C(=O)N[C@H](C(=O)N[C@@H](Cc1c[nH]c2ccccc12)C(=O)N[C@@H](CCCCN)C(=O)N[C@@H](CCCNC(=N)N)C(=O)O)C(C)C [LKR] (H-LKRVWKR-OH)
- accumulation in injured lung tissue [2]: extremely little accumulation

Compound: CCN(c1nc(N)c(C(=O)NC(=N)N)nc1Cl)C(C)C [EIPA, ethyl-isopropyl-amiloride]
- loss of BLKR uptake quantified by FITC intensity (BMDMs): 22.14%

Compound: CCCCC[C@@H](O)[C@H]1C(=O)O[C@H](C)[C@@H](O)/C=C/C=C/C=C/C=C/C=C(\C)[C@@H](O)C[C@H](O)C[C@H](O)C[C@H](O)C[C@H](O)C[C@H](O)C[C@@H]1O [Filipin III]
- loss of BLKR uptake quantified by FITC intensity (BMDMs): 43.01%

Compound: CC[C@H](C)[C@H](NC(=O)[C@H](CC(C)C)NC(=O)[C@H](CCCNC(=N)N)NC(=O)[C@H](Cc1ccccc1)NC(=O)[C@H](Cc1ccccc1)NC(=O)Cc1ccc(-c2ccccc2)cc1)C(=O)N[C@@H](CCCNC(=N)N)C(=O)N[C@@H](Cc1ccc(O)cc1)C(=O)N[C@@H](CCSC)C(=O)N[C@@H](C)C(=O)N[C@@H](CCCCN)C(=O)O [BRLI] ({Phenylacetyl(4-Ph)}-FFRLIRYMAK-OH)
- hemolysis rate (red blood cells (RBCs); 128 μM): 7.49%

Compound: CC[C@H](C)[C@H](NC(=O)[C@H](CCCCN)NC(=O)[C@H](Cc1ccccc1)NC(=O)[C@H](Cc1ccccc1)NC(=O)Cc1ccc(-c2ccccc2)cc1)C(=O)N[C@H](C(=O)N[C@@H](CCCCN)C(=O)N[C@H](C(=O)N[C@@H](C)C(=O)N[C@@H](CCCCN)C(=O)O)C(C)C)[C@@H](C)CC [BKII] ({Phenylacetyl(4-Ph)}-FFKIIKVAK-OH)
- hemolytic activity (red blood cells (RBCs)): no detectable hemolytic activity
- cytotoxicity toward BEAS-2B [3]: no notable cytotoxicity

Compound: CN(C)CCCN1c2ccccc2Sc2ccc(Cl)cc21 [CPZ, chlorpromazine]
- loss of BLKR uptake quantified by FITC intensity (BMDMs): 24.47%

Compound: CC(C)(O/N=C(\C(=O)N[C@@H]1C(=O)N2C(C(=O)[O-])=C(C[n+]3ccccc3)CS[C@H]12)c1csc(N)n1)C(=O)O [Ceftazidime]
- 2-day survival rate (MRE-induced ALI): 58.3%

Compound: CC(C)C[C@H](NC(=O)[C@H](Cc1ccccc1)NC(=O)[C@H](Cc1ccccc1)NC(=O)Cc1ccc(-c2ccccc2)cc1)C(=O)N[C@@H](CCCCN)C(=O)N[C@@H](CCCNC(=N)N)C(=O)N[C@H](C(=O)N[C@@H](Cc1c[nH]c2ccccc12)C(=O)N[C@@H](CCCCN)C(=O)N[C@@H](CCCNC(=N)N)C(=O)O)C(C)C [BLKR] ({Phenylacetyl(4-Ph)}-FFLKRVWKR-OH)
- hemolytic activity (red blood cells (RBCs)): no detectable hemolytic activity
- cytotoxicity toward BEAS-2B [3]: no notable cytotoxicity
- cytotoxicity, HEK 293T [4]: no significant cytotoxicity
- cytotoxicity, HS-5 [5]: no significant cytotoxicity
- cytotoxicity, RAW264.7 (RAW264.7): no significant cytotoxicity
- cytotoxicity, DC2.4 (DC2.4): no significant cytotoxicity
- MIC against MRE [6]: 16 µM (≈ 23.6 µg/mL)
- BLKR left in entire respiratory tract ([7]; ALI mice, single dose 18.42 μg per mouse, 12 hours after administration): ~10%
- pulmonary area under the curve relative to kidney ([7]; within 24 hours): > 154.13 times
- pulmonary area under the curve relative to liver ([7]; within 24 hours): more than 47.90 times
- monocyte infiltration in the alveolar site, histology (healthy mice; 128 or 256 μM, 50 μl twice): no monocyte infiltration was observed
- inflammatory cell infiltration in lung, histology (healthy mice; 512 or 1204 μM): inflammatory cell infiltration occurred in lung
- monocyte percentage in peripheral blood (healthy mice; all the tested concentrations, n = 3): no elevation of monocyte percentage
